Fh CTSL1 inh: counter-screen for PFM18AAP inhibitors: inhibitors of F. hepatica cathepsin L1. AID 1906. 300,000 tested, 0.49% active. recombinant F. hepatica cathepsin L1, Z-Leu-Arg-MCA fluorescence. inhibition, % at 5.96 µM;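 active = inhibition above the mean of all tested compounds plus 3 SD, set per screening campaign, cut at about 17% in these data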;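 note: 0% = plate median of test compound wells and 100% = 1 µM Z-Phe-Ala-diazomethylketone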
Diaph inh CS: diaphorase inhibition or chemical oxidation counter-screen | 190,000 tested, 0.69% active | inhibition, % at 20 µM | AID 1217 | diaphorase resazurin-to-resorufin fluorescence, NADH, 16 min; bacterial (C. kluyveri) enzyme, not human;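 active = primary screen inhibition at 20 µM above a set limit, cut at about 50% in these data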;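 note: plate controls were DMSO with full reaction for no effect and wells lacking NADH for full effect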
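material = Clostridium kluyveri diaphorase enzyme | amount = 0.14 U/mL diaphorase, enzyme working solution | schedule = incubation 16 min, room temperature | detection = fluorescence of resorufin formed from resazurin, Ex 544/Em 590 nm | benchmarks = positive control minus NADH, DMSO neutral control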
Diaphorase act: activates diaphorase or chemically reduces, flagging diaphorase assay artifacts. activation factor at 20 µM. 190,000 tested, 0.005% active. Diaphorase/resazurin coupled assay, resorufin fluorescence, 16 min; hits give high values; 1 = vehicle wells, 0 = NADH-free wells. AID 1229;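 active = diaphorase activity raised at least twofold by the compound at 20 µM; inactive = activation factor below 2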
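Material: purified diaphorase enzyme from Clostridium kluyveri / Medium: HEPES pH 7.4 buffer with MgCl2 and Tween 20 / Schedule: enzyme reaction of 16 min at room temperature / Measured by: resorufin fluorescence, excitation 544 nm, emission 590 nm / Evaluation: rise in resorufin formation, marking diaphorase activation or chemical reduction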
HKDC1 inhibitor: blocks human hexokinase HKDC1 activity; 340,000 tested, 0.16% active; AID 493160; inhibition, % at 20 µM; recombinant HKDC1, G6PDH/diaphorase resazurin coupled fluorescence; Q2TB90;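 active = inhibition above about 35% when tested at 20 µM, limit read from the data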;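 note: plate controls were DMSO wells with enzyme for no effect and DMSO wells lacking enzyme for full effect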
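Material – in-house recombinant HK5 (HKDC1) enzyme · Quantity – HKDC1 at 5 µg/mL · Buffer or medium – pH 8.0 Tris buffer with 10 mM MgCl2 · Reagent – glucose with 1 mM ATP · Dosing – single 20 µM dose · Times – reaction time 90 min, room temperature, protected from light · Technique – resorufin fluorescence at 613 nm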
ATG4B inhibitor: ATG4B (human) cysteine protease inhibition | 340,000 tested, 0.51% active | Q9Y4P1 | inhibition, % at 8.33 µM | ATG4B cleavage of LC3-PLA2, NBD-HPC fluorescence, 1 h; in the data active = inhibition above about 40%
Target sequence (Q9Y4P1 whole entry, looked up): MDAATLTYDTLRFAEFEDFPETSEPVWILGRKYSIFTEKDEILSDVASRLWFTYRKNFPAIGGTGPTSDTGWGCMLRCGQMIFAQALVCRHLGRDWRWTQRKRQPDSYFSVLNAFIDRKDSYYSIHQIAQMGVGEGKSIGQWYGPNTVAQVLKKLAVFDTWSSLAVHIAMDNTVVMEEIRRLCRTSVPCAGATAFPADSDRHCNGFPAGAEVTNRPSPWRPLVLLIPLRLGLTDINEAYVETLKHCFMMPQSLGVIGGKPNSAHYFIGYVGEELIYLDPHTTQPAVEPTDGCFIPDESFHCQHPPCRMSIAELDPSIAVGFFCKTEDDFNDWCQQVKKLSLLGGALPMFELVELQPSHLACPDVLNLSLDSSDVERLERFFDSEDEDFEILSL
ATG4B confirm: ATG4B (human) inhibition, single-dose confirmed; inhibition, % at 8.33 µM; AID 504757; shares compounds with ATG4B inhibitor; ATG4B protease fluorescent substrate cleavage assay; 320 tested, 92% active; in the data active = inhibition above about 39%
PLA2 ctr: PLA2 (human) inhibition in ATG4B counter-screen. shares compounds with ATG4B inhibitor. AID 588402. purified PLA2, NBD-C6-HPC fluorescence, 45 min. 1,600 tested, 66% active. inhibition, % at 8.33 µM; in the data active = inhibition above about 50%
Target sequence (P04054 whole entry, looked up): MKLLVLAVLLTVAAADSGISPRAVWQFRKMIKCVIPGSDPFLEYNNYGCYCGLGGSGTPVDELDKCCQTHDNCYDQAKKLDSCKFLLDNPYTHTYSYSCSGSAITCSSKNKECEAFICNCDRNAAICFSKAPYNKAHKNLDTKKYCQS
Starred values were filed as active, the others as inactive; · = not tested or not shown. Only some compounds are listed: those with a hit (about 1.4% of all), similar ones and a draw of the others.

SMILES	Fh CTSL1 inh	Diaph inh CS	Diaphorase act	HKDC1 inhibitor	ATG4B inhibitor	PLA2 ctr	others
CCNC(=S)NCc1ccc(F)cc1	-2	12	0.9	-6	5	·
CC(=O)c1cc2c(C)c(C(=O)c3ccccc3)oc2cc1O	0	12	0.9	-5	40*	-6
Cc1ccc(OCc2nnc(SCC(=O)c3ccccc3)n2-c2ccccc2)cc1	-2	23	0.8	11	74*	78*
COC(=O)c1ccc(NC(=S)NC2CCc3ccccc32)cc1 (stereo not given)	0	5	0.9	-3	48*	56*
O=[N+]([O-])c1ccc(N/N=C/c2sc(N3CCOCC3)nc2-c2ccccc2)c(S(=O)(=O)Nc2ccccc2Cl)c1	·	12	0.9	-5	62*	26
COc1ccccc1C(=O)Nc1ccc2c(c1)n(C)c(=O)n2C	-1	·	·	-1	-6	·
O=C(NNC(=O)c1ccccc1-n1cccc1)c1cncc(Br)c1	·	·	·	8	0	·
Oc1c(Br)cc(Br)cc1C=Nc1ccc2c(c1)OCO2	7	33	0.7	11	63*	17	ATG4B confirm=48*
COc1ccc(/C=C2/C(=O)N(c3nc4ccccc4s3)N=C2CSc2ccc(Cl)cc2)cc1	1	7	0.9	24	56*	43
COc1cc(-c2nnc(SCc3c(F)cccc3Cl)o2)cc(OC)c1OC	1	12	0.9	6	42*	57*
CCN(C(=O)COC(=O)c1cccnc1SC)c1c(N)n(Cc2ccccc2)c(=O)[nH]c1=O	·	·	·	6	-15	·
CCOc1ccc(NS(=O)(=O)c2ccc(C(=O)N(C)CC(=O)Nc3cccc(OC)c3)cc2)cc1	·	·	·	-5	-11	·
N#CC(C#N)=C1NC(N)=C(C#N)C(c2ccccc2)=C1C#N	3	·	·	·	·	·
CCS(=O)(=O)N1CCC(C(=O)Nc2ccc3c(c2)CCC3)CC1	1	·	·	-5	-2	·
O=C(NCc1ccccc1)c1ccc2nc(-c3ccco3)c(-c3ccco3)nc2c1	6	46	0.5	32	44*	31
O=C(O)CC1c2ccccc2CCN1S(=O)(=O)c1ccc(F)cc1 (stereo not given)	-2	·	·	-6	0	·
COc1ccccc1CNS(=O)(=O)CCNCc1ccco1	·	·	·	-5	·	·
COc1ccc(C(=O)On2c(-c3ccc(Br)cc3)nc3ccccc3c2=O)cc1	-3	15	0.8	2	56*	66*
O=C1C2C3C=CC(C3)C2C(=O)N1/N=C/c1cn(Cc2ccccc2)c2ccccc12 (stereo not given)	1	12	0.9	4	48*	57*
Cc1ccc(S(=O)(=O)C2C(=O)N(C)C3(C)CC2c2ccccc2O3)cc1C (stereo not given)	-1	16	0.8	-13	79*	85*
O=C1/C(=C/c2c[nH]c3ccccc23)CCC/C1=C\c1c[nH]c2ccccc12	3	18	0.8	-11	75*	75*
CC(NC(=O)COC(=O)c1ccc[nH]c1=O)c1ccccc1 (stereo not given)	·	·	·	-5	-5	·
O=C(O)CN1C(=O)/C(=C\c2ccccc2OCc2ccc(F)cc2)SC1=S	-2	·	·	11	16	·
CC(C)c1ccc(NC2CCCN(C(=O)c3ccsc3)C2)cc1 (stereo not given)	3	·	·	7	77*	78*
CCS(=O)(=O)C1=NN2C(=N)/C(=C\c3ccc(OC(=O)c4ccco4)c(Br)c3)C(=O)N=C2S1	1	·	·	·	·	·
SMILES	Fh CTSL1 inh	Diaph inh CS	Diaphorase act	HKDC1 inhibitor	ATG4B inhibitor	PLA2 ctr	others
Cc1ccccc1CN(CC(=O)Nc1cccc([N+](=O)[O-])c1)S(=O)(=O)c1ccc(Cl)cc1	-1	20	0.8	-6	64*	77*
COc1ccc(C(=O)Nc2cc(C(=O)c3ccccc3)c(C)oc2=O)cc1	18*	10	0.9	11	44*	38	ATG4B confirm=69*
Cc1cccc(NS(=O)(=O)c2nnc(NC(=O)C3CCCCC3)s2)c1	1	·	·	1	-18	·
Cc1occc1C(=O)N1CCCC(Nc2ccc(C(C)C)cc2)C1 (stereo not given)	-3	·	·	0	50*	58*
S=C(NCc1ccco1)NC1CCCc2ccccc21 (stereo not given)	1	6	0.9	-4	63*	48
Fc1ccc(CNC(=S)Nc2cccc(C(F)(F)F)c2)cc1	3	12	0.9	-3	71*	70*
COc1ccc(C(C)=O)cc1CSc1nc2ccccc2c(=O)n1-c1cccc(C)c1	9	21	0.8	-7	79*	33	ATG4B confirm=50*
Cc1cccc(OCC(=O)Oc2ccc(Cl)cc2)c1	-5	·	·	-6	-3	·
CCCCCCCCCCC[N+](C)(C)CC/C=C1/c2ccccc2Sc2ccc(Cl)cc21	-1	·	·	2	47*	52*
O=C(O)c1cccc(-n2cccc2/C=C2\SC(=O)N(Cc3ccccc3F)C2=O)c1	3	19	0.8	13	40*	57*
Cc1ccc(S(=O)(=O)CCC(=O)NCc2ccccc2Cl)cc1	-2	11	0.9	-10	0	·
COc1ccccc1C(=O)NC(=O)COC(=O)c1cnc(C)cn1	-17	·	·	-1	1	·
COc1ccc(C(=O)OCC2CC(c3ccccc3)=NO2)cc1OC (stereo not given)	-1	-5	1	-3	-5	·
Cc1ccc(C(=O)NCC(=O)OCN2C(=O)c3ccccc3C2=O)cc1C	·	·	·	-3	-7	·
O=C(CSc1nnnn1-c1ccccc1)Nc1ncc(Cc2ccccc2Cl)s1	-3	1	1	-2	-2	·
COc1ccc(-n2c(C)cc(C(=O)CN3C(=O)c4ccccc4C3=O)c2C)cc1	-1	7	0.9	0	0	·
CCOc1ccc(C2=CS/C(=C(\C#N)c3nnc4n3CCCCC4)N2CC)cc1	5	8	0.9	-7	48*	42	ATG4B confirm=72*
COc1cc(C(=O)N/N=C/c2ccc(OC(=O)c3cccc(C)c3)c(OC)c2)ccc1O	5	·	·	-2	-5	·
CCOC(=O)c1c(NC(=O)CSc2nnc(C)c(=O)[nH]2)sc2c1CCCC2	3	0	1	5	38	·
COc1ccc(S(=O)(=O)Nc2ccc3c(c2)C(=O)N([C@@H](C)CO)C[C@H](C)[C@H](CN(C)S(=O)(=O)c2ccc(F)cc2)O3)cc1	·	·	·	-3	-22	·
Cc1nn(-c2cccc(C(F)(F)F)c2)c(Cl)c1/C=N/Nc1cccc(C(=O)O)c1	-1	30	0.7	-3	57*	67*
Cc1ccc(SCC(=O)OCC(=O)NCc2cccs2)cc1	-4	·	·	-3	-6	·
O=C(Nc1ccc(Cl)cc1)NC1CCCCC1Cc1ccco1 (stereo not given)	15	15	0.9	2	70*	80*
O=C(NCc1cc([N+](=O)[O-])ccc1O)c1cccnc1Sc1ccccc1Cl	3	·	·	0	3	·
